# The source made the active and inactive calls. The calls are words filed in the database; no cut-off is given here.
# Tests used:
# [1] = test system: Huh-7; assay: Cytotoxicity against human Huh-7 cells assessed as cell viability after 96 hrs by CellTiter-Glo Luminescent cell viability assay; type: cell-based; conditions: huh-7, 96 h
# Procedure, shortened: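 Huh7 cells seeded at 4×10^3 per well and treated one day later with 1.25–40 µM compound or DMSO for 96 h. ATP-based luminescent viability read-out, normalized to untreated cells.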
# [2] = test system: Zika virus; assay: Antiviral activity against ZIKV H/PF/2013 infected in human Huh7 cells assessed as decrease in viral RNA expression at 10 uM measured up to 96 hrs by renilla luciferase assay; type: functional, organism-based; conditions: Huh-7, time hrs <=96
# Procedure, shortened: (§1)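 Huh7 cells electroporated with in vitro transcribed ZIKV H/PF/2013 subgenomic replicon RNA (Renilla luciferase, coelenterazine substrate). Compound at 10 µM or DMSO is added 4 h post-electroporation in medium with 15 mM HEPES and replenished at 48 h. Lysates are taken at 4, 24, 48, 72 and 96 h and normalized to the 4 h input value. Duplicate reads; mean ± SD, n = 3.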
# [3] = molecular target: Nonstructural protein 3 (Zika virus, UniProt A0A024AXB9); assay: Inhibition of ZIKV NS2B-NS3 protease expressed in Escherichia coli BL21(DE3) using Boc-Gly-Arg-Arg-AMC as substrate by FRET assay
# Procedure, shortened: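 His-tagged ZIKV NS2B/NS3 protease in 50 mM Tris pH 9.0, 20% glycerol, 1 mM CHAPS with 100 µM Boc-Gly-Arg-Arg-AMC. Dilution series 0.01–100 µM, read every 30 s for 10 min at 25 °C. IC50 from a four-parameter fit of hydrolysis rate; mean ± SD of ≥3 independent measurements.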
# [4] = molecular target: T1, Genome polyprotein (dengue virus type 2, UniProt P29990); assay: Inhibition of DENV2 NS2B-NS3 protease expressed in Escherichia coli BL21(DE3) using Boc-Gly-Arg-Arg-AMC as substrate by FRET assay
# Procedure, shortened: (§2)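 Recombinant His-tagged NS2B/NS3 protease, expressed in E. coli BL21-Gold (DE3) (1 mM IPTG, 20 °C, 16 h) and purified by Ni affinity and size exclusion. Assayed in 50 mM Tris pH 9.0, 20% glycerol, 1 mM Chaps, with 100 μM Boc-Gly-Arg-Arg-AMC. Fluorescence read every 30 s for 10 min at 25 °C; inhibitor 0.01–100 μM. IC50 from a four-parameter fit of hydrolysis rate; ≥3 independent experiments.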
# [5] = molecular target: Trypsin (Homo sapiens) (UniProt P07477+P07478+P35030); assay: Inhibition of Trypsin (unknown origin) assessed as residual enzyme activity at 20 uM by FRET assay relative to control; type: protein assay
# Procedure, shortened: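 Trypsin in 50 mM Tris pH 8.0, 100 mM NaCl, 5 mM EDTA with 40 µM Z-Phe-Arg-AMC. Compound at 20 µM, read every 30 s for 10 min at 25 °C. Residual activity is relative to DMSO control; mean ± SD, ≥3 independent measurements.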
# [6] = molecular target: Prothrombin (Homo sapiens) (UniProt P00734); assay: Inhibition of Thrombin (unknown origin) assessed as residual enzyme activity at 20 uM by FRET assay relative to control
# Procedure, shortened: (§3)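 Compound at 20 µM, read every 30 s for 10 min at 25 °C. Residual activity is relative to DMSO control; mean ± SD, ≥3 independent measurements.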
# [7] = molecular target: Chymotrypsin (Homo sapiens) (UniProt Q99895+P17538+P40313+Q6GPI1); assay: Inhibition of Chymotrypsin (unknown origin) assessed as residual enzyme activity at 20 uM by FRET assay relative to control; type: protein assay
# Procedure, shortened: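 α-Chymotrypsin in 50 mM Tris pH 8.0, 100 mM NaCl with Succ-Leu-Tyr-AMC. Compound at 20 µM, read every 30 s for 10 min at 25 °C. Residual activity is relative to DMSO control; mean ± SD, ≥3 independent measurements.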
# [8] = molecular target: Urokinase-type plasminogen activator (Homo sapiens) (UniProt P00749); assay: Inhibition of Urokinase plasminogen activator (unknown origin) assessed as residual enzyme activity at 20 uM by FRET assay relative to control
# Procedure, shortened: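 Urokinase plasminogen activator in 50 mM Tris pH 7.4, 50 mM NaCl, 0.5 mM EDTA with 240 µM Z-Gly-Gly-Arg-AMC. Compound at 20 µM, read every 30 s for 10 min at 25 °C. Residual activity is relative to DMSO control; mean ± SD, ≥3 independent measurements.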
# [9] = test system: Severe acute respiratory syndrome coronavirus 2; assay: Inhibition of SARS-CoV-2 Main protease assessed as residual enzyme activity at 20 uM by FRET assay relative to control
# Procedure, shortened: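 Compound at 20 μM; fluorescence read every 30 s for 10 min at 25 °C. Residual activity expressed relative to DMSO control; mean of ≥3 independent measurements.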
# [10] = Inhibition of Rhodesain (unknown origin) assessed as residual enzyme activity at 20 uM by FRET assay relative to control
# Procedure, shortened: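 Compound at 20 µM, fluorescence read every 30 s for 10 min at 25 °C. Residual activity is relative to DMSO control; mean ± SD, ≥3 independent measurements.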
# [11] = molecular target: T2, Sortase A (Staphylococcus aureus) (UniProt Q9S446); assay: Inhibition of staphylococcus aureus Sortase A protease assessed as residual enzyme activity at 20 uM by FRET assay relative to control; procedure, shortened: as §3
# T2 sequence (whole entry): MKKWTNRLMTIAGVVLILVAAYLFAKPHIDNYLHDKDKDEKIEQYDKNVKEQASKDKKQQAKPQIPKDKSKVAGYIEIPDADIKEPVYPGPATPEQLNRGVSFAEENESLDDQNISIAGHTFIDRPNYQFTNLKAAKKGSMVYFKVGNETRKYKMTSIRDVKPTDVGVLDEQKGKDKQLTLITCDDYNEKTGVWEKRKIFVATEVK
# [12] = Chemical stability of compound in tris assay buffer at pH 9 measured after 15 mins by HPLC/MS analysis; type: physicochemical; conditions: pH 9, 0.25 h
# Procedure, shortened: (§4)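 Compound incubated in protease assay buffer (Tris pH 9.0) under simulated assay conditions and analysed by HPLC/MS after 15 min, 90 min and 20 h. Stability is the compound peak integral in the 210 nm UV trace as a proportion of the total integral.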
# [13] = Chemical stability of compound in tris assay buffer at pH 9 measured after 90 mins by HPLC/MS analysis; type: physicochemical; conditions: pH 9, 1.5 h; procedure, shortened: as §4
# [14] = Chemical stability of compound in tris assay buffer at pH 9 measured after 20 hrs by HPLC/MS analysis; type: physicochemical; conditions: pH 9, 20 h; procedure, shortened: as §4
# [15] = Chemical stability of compound in cell culture conditions at pH 7.4 HEPES buffer measured after 15 mins by HPLC/MS analysis; type: physicochemical; conditions: read-out: Stabilty
# Procedure, shortened: (§5)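 Compound incubated under simulated cell-assay conditions (HEPES pH 7.4) and analysed by HPLC/MS after 15 min, 90 min and 20 h. Stability is the compound peak integral in the 210 nm UV trace as a fraction of the total integral.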
# [16] = Chemical stability of compound in cell culture conditions at pH 7.4 HEPES buffer measured after 90 mins by HPLC/MS analysis; type: physicochemical; conditions: read-out: Stabilty; procedure, shortened: as §5
# [17] = Chemical stability of compound in cell culture conditions at pH 7.4 HEPES buffer measured after 20 hrs by HPLC/MS analysis; type: physicochemical; conditions: read-out: Stabilty; procedure, shortened: as §5
# [18] = test system: dengue virus type 2; assay: Antiviral activity against DENV2 New Guinea C infected in human Huh7 cells assessed as decrease in viral RNA expression at 10 uM measured up to 72 hrs by firefly luciferase assay; type: functional, organism-based; conditions: Huh-7, time hrs <=72
# Procedure, shortened: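 Huh7 cells electroporated with in vitro transcribed DENV2 NGC subgenomic replicon RNA (firefly luciferase), 4×10^6 cells per 10 µg RNA. Compound at 10 µM or DMSO is added 4 h post-electroporation in medium with 15 mM HEPES and replenished at 48 h. Lysates are taken at 4–96 h and replication is expressed relative to the 4 h input value. Duplicate luminometer reads; mean ± SD, n = 3.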
# [19] = Inhibition of DENV2 NS2B-NS3 protease T120A/N167Q mutant expressed in Escherichia coli BL21(DE3) using Boc-Gly-Arg-Arg-AMC as substrate by FRET assay; parameters: species or system dengue virus type 2; procedure, shortened: as §2
# [20] = molecular target: T1, Genome polyprotein; assay: Binding affinity to DENV2 NS2B-NS3 protease by Dixon plot analysis
# Procedure, shortened: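 Fluorogenic DENV2 NS2B/NS3 assay run in 50 mM Tris pH 9.0, 20% glycerol, 1 mM Chaps, with IC50 determined at several Boc-Gly-Arg-Arg-AMC concentrations (50–200 μM). Kinetic fluorescence read at 25 °C for 10 min. Mode of inhibition assessed and apparent Ki derived by Dixon plot analysis.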
# [21] = molecular target: T3, Nonstructural protein 3 (Zika virus) (UniProt A0A024AXB9); assay: Inhibition of ZIKV NS2B-NS3 protease expressed in Escherichia coli BL21(DE3) using Boc-Gly-Arg-Arg-AMC as substrate at 100 uM by FRET assay
# Procedure, shortened: (§6)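 His-tagged NS2B/NS3 protease, purified by Ni affinity and size exclusion, in 50 mM Tris pH 9.0, 20% glycerol, 1 mM CHAPS with 100 µM Boc-Gly-Arg-Arg-AMC. Fluorescence is read every 30 s for 10 min at 25 °C. Percent inhibition is at a single inhibitor concentration of 20, 100 or 200 µM; ≥3 independent measurements.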
# [22] = molecular target: Genome polyprotein (dengue virus type 2) (UniProt P29990); assay: Inhibition of DENV2 NS2B-NS3 protease expressed in Escherichia coli BL21(DE3) using Boc-Gly-Arg-Arg-AMC as substrate at 100 uM by FRET assay; procedure, shortened: as §6
# [23] = molecular target: T3, Nonstructural protein 3 (Zika virus); assay: Inhibition of ZIKV NS2B-NS3 protease expressed in Escherichia coli BL21(DE3) using Boc-Gly-Arg-Arg-AMC as substrate at 200 uM by FRET assay; procedure, shortened: as §6
# [24] = molecular target: Genome polyprotein (dengue virus type 2) (UniProt P29990); assay: Inhibition of DENV2 NS2B-NS3 protease expressed in Escherichia coli BL21(DE3) using Boc-Gly-Arg-Arg-AMC as substrate at 200 uM by FRET assay; procedure, shortened: as §6
# [25] = test system: Zika virus; assay: Antiviral activity against ZIKV H/PF/2013 infected in human Huh7 cells assessed as decrease in viral RNA expression at 10 uM measured up to 72 hrs by renilla luciferase assay; type: functional, organism-based; conditions: Huh-7, time hrs <=72; procedure, shortened: as §1
Compound,Activity [1],IC50 [3] [nM],IC50 [4] [nM],Activity [5] [%],Activity [6] [%],Activity [7] [%],Activity [8] [%],Activity [9] [%],Activity [10] [%],Activity [11] [%],Stabilty [12] [%],Stabilty [13] [%],Stabilty [14] [%],remaining at 0.25 h [15] [%],remaining at 1.5 h [16] [%],remaining at 20 h [17] [%],Activity [18],inhibition [23],inhibition [24],other results
O=C(Nc1nc2cc(O)c(O)cc2s1)c1ccc(I)cc1,Non-Toxic,670,4380,94,65,79,100,89,77,74,83,83,83,95,95,95,Active,–,–,Activity [2]: Active; IC50 [19]: 8010 nM; Ki [20]: 7670 nM
O=C(Nc1ccccc1)c1cc2c(O)cc(O)cc2o1,–,–,–,–,–,–,–,–,–,–,–,–,–,–,–,–,–,–,–,inhibition [21]: 62%; inhibition [22]: 51%
COc1cc2nc(NC(=O)c3ccc(I)cc3)sc2cc1OC,–,–,–,–,–,–,–,–,–,–,–,–,–,–,–,–,Active,–,–,–
O=C(Nc1ccccc1)c1cc2cc(O)ccc2o1,–,–,–,–,–,–,–,–,–,–,–,–,–,–,–,–,–,inactive,inactive,–
O=C(Nc1ccccc1)c1cc2cc([N+](=O)[O-])c(O)cc2o1,–,–,–,–,–,–,–,–,–,–,–,–,–,–,–,–,–,48%,19%,–
COc1cc2nc(NC(=O)C(c3ccccc3)c3ccccc3)sc2cc1OC,–,–,–,–,–,–,–,–,–,–,–,–,–,–,–,–,Active,–,–,Activity [25]: inactive
Nc1cc2cc(C(=O)Nc3ccccc3)oc2cc1O,–,–,–,–,–,–,–,–,–,–,–,–,–,–,–,–,–,52%,34%,–
O=C(Nc1ccccc1)c1cc2cc(O)c(O)cc2o1,Non-Toxic,1040,690,96,97,58,91,52,93,64,83,83,83,95,95,95,Active,–,–,Activity [2]: Active; IC50 [19]: 730 nM
O=C(Nc1nc2cc(O)c(O)cc2s1)C(c1ccccc1)c1ccccc1,Non-Toxic,950,11100,85,95,96,62,77,86,73,83,83,83,95,95,95,Active,–,–,–
O=C(Nc1ccccc1)c1cc2ccc(O)cc2o1,–,–,–,–,–,–,–,–,–,–,–,–,–,–,–,–,–,inactive,inactive,–
